In brackets after ≈: the same amount, converted by molar mass.
What was measured:
Assay type in all cases: functional
Staphylococcus aureus [1] = test: Antimicrobial activity against SCCmec type III vancomycin-intermediate Staphylococcus aureus isolate b2k3421 by agar dilution method
Procedure, shortened: (§1)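 Agar-dilution MICs were measured on a subset of 200 blood MRSA isolates from China. Agents: oxacillin, rifampin, gentamicin, levofloxacin, erythromycin, vancomycin, teicoplanin, tigecycline, ceftobiprole and linezolid. Phenotype came from the PAP-AUC ratio of each isolate to S. aureus Mu3 (VSSA <0.9; hVISA 0.9 to 1.3; VISA ≥1.3), read on BHI agar with 0 to 8.0 mg/liter vancomycin after 48 h at 35°C.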

Staphylococcus aureus [2] = test: Antimicrobial activity against SCCmec type III vancomycin-intermediate Staphylococcus aureus isolate gz07030 by agar dilution method; procedure, shortened: as §1
Staphylococcus aureus [3] = test: Antimicrobial activity against SCCmec type III vancomycin-intermediate Staphylococcus aureus isolate 5zjsau3 by agar dilution method; procedure, shortened: as §1
Staphylococcus aureus [4] = test: Antimicrobial activity against SCCmec type III vancomycin-intermediate Staphylococcus aureus isolate 13b16 by agar dilution method; procedure, shortened: as §1
Staphylococcus aureus [5] = test: Antimicrobial activity against SCCmec type III vancomycin-intermediate Staphylococcus aureus isolate xa07029 by agar dilution method; procedure, shortened: as §1
Staphylococcus aureus [6] = test: Antimicrobial activity against SCCmec type II vancomycin-intermediate Staphylococcus aureus isolate 4sy32 by agar dilution method; procedure, shortened: as §1
Staphylococcus aureus [7] = test: Antimicrobial activity against SCCmec type III vancomycin-intermediate Staphylococcus aureus isolate sh07043 by agar dilution method; procedure, shortened: as §1
Staphylococcus aureus [8] = test: Antimicrobial activity against SCCmec type III vancomycin-intermediate Staphylococcus aureus isolate bd4768 by agar dilution method; procedure, shortened: as §1
Staphylococcus aureus [9] = test: Antimicrobial activity against SCCmec type III vancomycin-intermediate Staphylococcus aureus isolate gz06051 by agar dilution method; procedure, shortened: as §1
Staphylococcus aureus [10] = test: Antimicrobial activity against SCCmec type III vancomycin-intermediate Staphylococcus aureus isolate b5k3529 by agar dilution method; procedure, shortened: as §1
Staphylococcus aureus [11] = test: Antimicrobial activity against SCCmec type III vancomycin-intermediate Staphylococcus aureus isolate b6k7974 by agar dilution method; procedure, shortened: as §1
Staphylococcus aureus [12] = test: Antimicrobial activity against SCCmec type III vancomycin-intermediate Staphylococcus aureus isolate b3k5923 by agar dilution method; procedure, shortened: as §1
Staphylococcus aureus [13] = test: Antimicrobial activity against SCCmec type III vancomycin-intermediate Staphylococcus aureus isolate 15b52 by agar dilution method; procedure, shortened: as §1
Staphylococcus aureus [14] = test: Antimicrobial activity against SCCmec type III vancomycin-intermediate Staphylococcus aureus isolate b5k3578 by agar dilution method; procedure, shortened: as §1
Staphylococcus aureus [15] = test: Antimicrobial activity against SCCmec type II vancomycin-intermediate Staphylococcus aureus isolate b2k4781 by agar dilution method; procedure, shortened: as §1
Staphylococcus aureus [16] = test: Antimicrobial activity against SCCmec type III vancomycin-intermediate Staphylococcus aureus isolate gs07022 by agar dilution method; procedure, shortened: as §1
Staphylococcus aureus [17] = test: Antimicrobial activity against SCCmec type III vancomycin-intermediate Staphylococcus aureus isolate b3k2345 by agar dilution method; procedure, shortened: as §1
Staphylococcus aureus [18] = test: Antimicrobial activity against SCCmec type III vancomycin-intermediate Staphylococcus aureus isolate b4k6307 by agar dilution method; procedure, shortened: as §1
Staphylococcus aureus [19] = test: Antimicrobial activity against SCCmec type IV vancomycin-intermediate Staphylococcus aureus isolate 06b41 by agar dilution method; procedure, shortened: as §1
Staphylococcus aureus [20] = test: Antimicrobial activity against SCCmec type II vancomycin-intermediate Staphylococcus aureus isolate 4sy39 by agar dilution method; procedure, shortened: as §1
Staphylococcus aureus [21] = test: Antimicrobial activity against SCCmec type II vancomycin-intermediate Staphylococcus aureus isolate 6zjsau7 by agar dilution method; procedure, shortened: as §1
Staphylococcus aureus [22] = test: Antimicrobial activity against SCCmec type III vancomycin-intermediate Staphylococcus aureus isolate b6k1642 by agar dilution method; procedure, shortened: as §1
Staphylococcus aureus [23] = test: Antimicrobial activity against SCCmec type III vancomycin-intermediate Staphylococcus aureus isolate 11b091 by agar dilution method; procedure, shortened: as §1
Staphylococcus aureus [24] = test: Antimicrobial activity against SCCmec type III vancomycin-intermediate Staphylococcus aureus isolate zj07028 by agar dilution method; procedure, shortened: as §1
Staphylococcus aureus [25] = test: Antimicrobial activity against SCCmec type II vancomycin-intermediate Staphylococcus aureus isolate 07b63 by agar dilution method; procedure, shortened: as §1
Staphylococcus aureus [26] = test: Antimicrobial activity against SCCmec type III vancomycin-intermediate Staphylococcus aureus isolate gz06040 by agar dilution method; procedure, shortened: as §1
Staphylococcus aureus [27] = test: Antimicrobial activity against SCCmec type II vancomycin-intermediate Staphylococcus aureus isolate sh06024 by agar dilution method; procedure, shortened: as §1

Molecule	MIC (Staphylococcus aureus [1]) [µg/mL]	MIC (Staphylococcus aureus [2]) [µg/mL]	MIC (Staphylococcus aureus [3]) [µg/mL]	MIC (Staphylococcus aureus [4]) [µg/mL]	MIC (Staphylococcus aureus [5]) [µg/mL]	MIC (Staphylococcus aureus [6]) [µg/mL]	MIC (Staphylococcus aureus [7]) [µg/mL]	MIC (Staphylococcus aureus [8]) [µg/mL]	MIC (Staphylococcus aureus [9]) [µg/mL]	MIC (Staphylococcus aureus [10]) [µg/mL]	MIC (Staphylococcus aureus [11]) [µg/mL]	MIC (Staphylococcus aureus [12]) [µg/mL]	MIC (Staphylococcus aureus [13]) [µg/mL]	MIC (Staphylococcus aureus [14]) [µg/mL]	MIC (Staphylococcus aureus [15]) [µg/mL]	MIC (Staphylococcus aureus [16]) [µg/mL]	MIC (Staphylococcus aureus [17]) [µg/mL]	MIC (Staphylococcus aureus [18]) [µg/mL]	MIC (Staphylococcus aureus [19]) [µg/mL]	MIC (Staphylococcus aureus [20]) [µg/mL]	also measured
CO[C@H]1/C=C/O[C@@]2(C)Oc3c(C)c(O)c4c(O)c(c(/C=N/N5CCN(C)CC5)c(O)c4c3C2=O)NC(=O)/C(C)=C\C=C\[C@H](C)[C@H](O)[C@@H](C)[C@@H](O)[C@@H](C)[C@H](OC(C)=O)[C@@H]1C [RIFAMPIN]	0.008 (≈ 9.72 nM)	0.004 (≈ 4.86 nM)	0.008 (≈ 9.72 nM)	0.008 (≈ 9.72 nM)	> 256	0.008 (≈ 9.72 nM)	0.016 (≈ 19.4 nM)	256 (≈ 311000 nM)	> 256	0.5 (≈ 608 nM)	256 (≈ 311000 nM)	256 (≈ 311000 nM)	0.016 (≈ 19.4 nM)	0.5 (≈ 608 nM)	0.008 (≈ 9.72 nM)	0.008 (≈ 9.72 nM)	0.008 (≈ 9.72 nM)	256 (≈ 311000 nM)	0.016 (≈ 19.4 nM)	0.008 (≈ 9.72 nM)	MIC (Staphylococcus aureus [21]): 0.008 µg/mL (≈ 9.72 nM); MIC (Staphylococcus aureus [22]): 16 µg/mL (≈ 19400 nM); MIC (Staphylococcus aureus [23]): 0.008 µg/mL (≈ 9.72 nM); MIC (Staphylococcus aureus [24]): ≤ 0.002 µg/mL; MIC (Staphylococcus aureus [25]): 0.008 µg/mL (≈ 9.72 nM); MIC (Staphylococcus aureus [26]): 0.008 µg/mL (≈ 9.72 nM); MIC (Staphylococcus aureus [27]): > 256 µg/mL
GENTAMICIN	128	> 256	> 256	256	128	64	128	256	128	> 256	256	128	256	> 256	> 256	8	128	128	0.25	64	MIC (Staphylococcus aureus [21]): 256 µg/mL; MIC (Staphylococcus aureus [22]): > 256 µg/mL; MIC (Staphylococcus aureus [23]): 256 µg/mL; MIC (Staphylococcus aureus [24]): > 256 µg/mL; MIC (Staphylococcus aureus [25]): 64 µg/mL; MIC (Staphylococcus aureus [26]): 256 µg/mL; MIC (Staphylococcus aureus [27]): 256 µg/mL
